Experimental data reported in ChEMBL document CHEMBL4400568, “The design of 1,4-naphthoquinone derivatives and mechanisms underlying apoptosis induction through ROS-dependent MAPK/Akt/STAT3 pathways in human lung cancer cells” (Bioorg Med Chem, 2019).
Calls of active or inactive are those of the source. The rule behind the calls is not given here.

Legend:
A549 [1] = test: Induction of apoptosis in human A549 cells assessed as apoptotic morphological changes at 3 uM by Annexin V-FITC/propidium iodide staining-based flow cytometric analysis; format: functional, cell-based; conditions: TDE = time-dependent effect
A549 [2] = test: Induction of apoptosis in human A549 cells assessed as cell shrinkage at 3 uM by Annexin V-FITC/propidium iodide staining-based flow cytometric analysis; format: functional; conditions: TDE = time-dependent effect
A549 [3] = test: Cell cycle arrest in human A549 cells assessed as decrease in cyclinD1/E levels at 3 uM by Western blot analysis; format: functional, cell-based; conditions: TDE = time-dependent effect
How it was run: (§1)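 A549 cells exposed to 3 μM for 3, 6, 12 or 24 h; where NAC is used, 10 mM NAC is added 30 min before 24 h treatment. Lysate protein (30 μg) is run on 12% SDS-PAGE, blotted to nitrocellulose, blocked in 5% milk, primary antibody overnight at 4°C, then HRP anti-IgG. β-actin loading control; densitometry; three independent experiments, mean ± SD.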

A549 [4] = test: Inhibition of ERK in human A549 cells assessed as decrease in STAT3 phosphorylation at 3 uM after 3 to 24 hrs by Western blot analysis; format: cell-based
How it was run: (§2)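 A549 cells exposed to 3 μM for 3, 6, 12 or 24 h. Lysate protein (30 μg) run on 12% SDS-PAGE and blotted to nitrocellulose. Membranes blocked in 5% skim milk, primary antibodies at 4°C overnight, then HRP anti-IgG secondary for 1 h at room temperature. β-actin was the internal control. Bands quantified by densitometry; three independent experiments, mean ± SD.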

A549 [5] = test: Cell cycle arrest in human A549 cells assessed as accumulation of cells at S phase at 3 uM after 3 hrs by propidium iodide staining-based flow cytometric analysis (reference value: 13.85%); format: functional
[6] = target: MAP kinase p38 (Homo sapiens) (UniProt O15264+Q15759+Q16539+P53778); test: Modulation of p38 MAPK in human A549 cells assessed as reduction in STAT3 phosphorylation measured after 24 hrs in presence of p38 inhibitor SB203580 by Western blot analysis; format: cell-based
How it was run: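 A549 cells pre-incubated for 30 min with 12.1 μM kinase inhibitor: SB203580 (p38), SP600125 (JNK), FR180204 (ERK) or LY10249 (Akt). Compound treatment followed for 24 h. Lysates (30 μg protein) analysed by 12% SDS-PAGE and nitrocellulose immunoblot with HRP detection. Three independent experiments, mean ± SD.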

[7] = target: c-Jun N-terminal kinase, JNK (Homo sapiens) (UniProt P45983+P53779+P45984); test: Activation of JNK phosphorylation in human A549 cells at 3 uM after 24 hrs in presence of NAC by Western blot analysis; format: cell-based; how it was run: as §1
[8] = target: RAC-alpha serine/threonine-protein kinase (Homo sapiens) (UniProt P31749); test: Inhibition of AKT phosphorylation in human A549 cells at 3 uM by Western blot analysis; format: cell-based; conditions: TDE = time-dependent effect; how it was run: as §2
Chain of RAC-alpha serine/threonine-protein kinase (Homo sapiens) (P31749 whole entry): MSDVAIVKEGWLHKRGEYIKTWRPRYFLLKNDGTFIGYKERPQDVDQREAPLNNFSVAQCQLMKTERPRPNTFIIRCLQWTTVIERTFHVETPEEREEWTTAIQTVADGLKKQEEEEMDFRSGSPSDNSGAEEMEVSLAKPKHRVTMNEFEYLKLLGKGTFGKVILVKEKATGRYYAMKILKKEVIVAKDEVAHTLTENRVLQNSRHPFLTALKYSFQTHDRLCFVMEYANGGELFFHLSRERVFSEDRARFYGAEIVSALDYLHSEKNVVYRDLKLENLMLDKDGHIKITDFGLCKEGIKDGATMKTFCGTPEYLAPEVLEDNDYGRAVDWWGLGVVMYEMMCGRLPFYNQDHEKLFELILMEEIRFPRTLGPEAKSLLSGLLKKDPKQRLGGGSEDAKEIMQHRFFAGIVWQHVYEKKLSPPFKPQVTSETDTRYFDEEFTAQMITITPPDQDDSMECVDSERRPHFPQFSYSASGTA

A549 [9] = test: Cell cycle arrest in human A549 cells assessed as accumulation of cells at S phase at 3 uM after 6 hrs by propidium iodide staining-based flow cytometric analysis (reference value: 13.85%); format: functional
A549 [10] = test: Induction of apoptosis in human A549 cells assessed as increase in cleaved caspase-3 expression at 3 uM by Western blot analysis; format: functional, cell-based; conditions: TDE = time-dependent effect; how it was run: as §1
NCI-H23 = test: Cytotoxicity against human NCI-H23 cells assessed as reduction in cell viability after 24 hrs by MTT assay; format: functional, cell-based
How it was run: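 Log-phase cells seeded at 1 × 10⁴ per well. Lung cancer lines (A549, NCI-H23, NCI-H460) and normal lines (IMR-90, QSG-7701, HEK-293A) each exposed to 1, 3, 10, 30 and 100 μM for 24 h. MTT (5 mg/mL stock) added for 2 h at 37°C, formazan dissolved in DMSO, absorbance read at 490 nm. Three independent experiments, mean ± SD.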

A549 [11] = test: Induction of ROS generation in human A549 cells assessed as intracellular ROS level at 3 uM after 3 hrs by DCFH-DA staining-based flow cytometric analysis (reference value: 51.8%); format: functional
How it was run: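 A549 cells loaded with DCFH-DA (10 μM per legend) for 30 min, then exposed to 3 μM at 37°C for 3, 6, 12 or 24 h. After two PBS washes, intracellular fluorescence is quantified by flow cytometry. Three independent experiments, mean ± SD.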

A549 [12] = test: Cell cycle arrest in human A549 cells assessed as accumulation of cells at G2 phase at 3 uM after 3 hrs by propidium iodide staining-based flow cytometric analysis (reference value: 24.02%); format: functional
A549 [13] = test: Induction of apoptosis in human A549 cells assessed as early apoptotic cells at 3 uM after 12 hrs by Annexin V-FITC/propidium iodide staining-based flow cytometric analysis (reference value: 2.73%); format: functional
A549 [14] = test: Induction of apoptosis in human A549 cells at 3 uM by Annexin V-FITC/propidium iodide staining-based flow cytometric analysis; format: functional, cell-based; conditions: TDE = time-dependent effect
How it was run: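 A549 cells seeded at 1 × 10⁵ cells/well, exposed to 3 μM for 3, 6, 12 and 24 h. Then incubated in binding buffer and stained with Annexin V-FITC and PI for 20 min in the dark. Apoptotic cells were scored by fluorescence microscopy and flow cytometry. Three independent experiments, mean ± SD.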

A549 [15] = test: Cell cycle arrest in human A549 cells assessed as accumulation of cells at S phase at 3 uM after 24 hrs by propidium iodide staining-based flow cytometric analysis (reference value: 13.85%); format: functional

Row | Activity [6] | Activity [7] | inhibition [8] | SMILES | Activity (A549 [1]) | Activity (A549 [2]) | Activity (A549 [3]) | inhibition (A549 [4]) | Activity (A549 [5]) [%] | Activity (A549 [9]) [%] | Activity (A549 [10]) | Activity (NCI-H23) | Activity (A549 [11]) [%] | Activity (A549 [12]) [%] | Activity (A549 [13]) [%] | Activity (A549 [14]) | Activity (A549 [15]) [%]
1 | inactive | inactive | Tde | CCCCCCCCCS(=O)(=O)C12OC1C(=O)c1c(OC)ccc(OC)c1C2=O (configuration not stated) | Tde | Tde | Tde | Active | 9.45 | 8.44 | Tde | Active | 52.52 | 26.58 | 16.92 | Tde | 6.03
2 | inactive | inactive | Tde | CCCS(=O)(=O)C12OC1C(=O)c1c(OC)ccc(OC)c1C2=O (configuration not stated) | Tde | Tde | Tde | Active | 11.61 | 10.31 | Tde | Active | 57.9 | 23.47 | 35.37 | Tde | 7.41
